“Also recorded” adds a separate entry of the source.
Experiments:
[1] = test system: SaveOBP3; details: fluorescence-binding assays; ref Vandermoten et al., 2011; cited from earlier work
[2] = test system: EbalOBP3; details: fluorescence-binding assays; ref Vandermoten et al., 2011; cited from earlier work
[3] = test system: D. helophoroides adults; test: Y-tube olfactometer binary choice assay, D. helophoroides adults; assay type: in vivo, Dastarcus helophoroides; details: for attraction to D. helophoroides after silencing DhelOBP10: RNAi, compared with non-injected and dsGFP controls; for behavioral response of D. helophoroides adults in Y-tube: untreated adults, in words
Method in brief: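 Adults reared at 25°C on an artificial diet. RNAi: 4-day-old adults given 300 ng dsDhelOBP10 or dsGFP into the frons, with non-injected controls, and tested 4 days later. Y-tube with 15 cm stem, 12 cm arms at 75°, airflow 300 mL/min per arm. Odour was 10 µL of 100-fold paraffin-oil dilution on filter paper versus paraffin oil. Insects had 5 min; arms swapped; ≥60 insects (30 per sex), each tested once; Chi-square.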

[4] = test system: M. alternatus adults; test: Y-tube olfactometer binary choice assay, M. alternatus adults; assay type: in vivo, Monochamus alternatus; details: for behavioral response of M. alternatus adults in Y-tube: untreated adults, in words
Method in brief: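 Field-collected adults kept singly at 25°C on fresh pine twigs. RNAi: 1 μg dsMaltOBP24 or dsGFP injected into the frons of 4-day-old adults under CO₂ narcosis, with non-injected controls, and tested 4 days later. Y-tube with 40 cm stem, 30 cm arms at 60°, airflow 300 mL/min. Odour was 10 µL of 100-fold paraffin-oil dilution versus paraffin oil. Insects had 5 min; ≥30 per sex, each tested once; Chi-square.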

[5] = target: T1, DhelOBP10 (Dastarcus helophoroides, UniProt A0A1I9HZP4); test: Fluorescence-quenching spectra assay, DhelOBP10; assay type: binding; details: for ΔS (entropy change): DhelOBP10, pH 7.4; for ΔH (enthalpy change): DhelOBP10, pH 7.4, 289 and 298 K; for quenching mechanism of the interaction with DhelOBP10: change of Ksv with temperature 289–298 K, neutral pH; for Kd: Ka (apparent association constant); for main acting force between ligand and DhelOBP10: from signs of ΔH and ΔS
T1 sequence (A0A1I9HZP4 20-220): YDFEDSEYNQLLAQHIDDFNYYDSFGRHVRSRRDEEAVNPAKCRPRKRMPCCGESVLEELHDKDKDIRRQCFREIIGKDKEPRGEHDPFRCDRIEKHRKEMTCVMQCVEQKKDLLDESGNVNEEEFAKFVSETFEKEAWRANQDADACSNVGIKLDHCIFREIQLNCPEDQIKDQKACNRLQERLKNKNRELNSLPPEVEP
Method in brief: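 Intrinsic fluorescence of 2 μM recombinant DhelOBP10 in 30 mM Tris-HCl (pH 7.4 or 5.0): excitation 289 nm, slits 15/10 nm, scan 300–500 nm. Ligand aliquots came from 1 mM stock, at 289 and 298 K. Ksv and Kq were taken from Stern–Volmer fits, Ka and n from double-log plots, and ΔG, ΔH, ΔS from thermodynamic equations to assign binding force.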

[6] = target: T1, DhelOBP10; test: Competitive fluorescence-binding assay with 1-NPN probe, recombinant DhelOBP10; details: for Ki: DhelOBP10 Ki (dissociation constant), 1-NPN competition, mean ± SEM
Method in brief: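 Recombinant signal-peptide-free DhelOBP10 from E. coli (pET-32b; 1 mM IPTG induction, 12 h at 16°C), dialysed into Tris pH 7.4 or 5.0. […] Ligands (1 mM methanol stock) were added to 0–20 μM; Ki = IC50/(1+[1-NPN]/K1-NPN). Mean ± SEM.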

[7] = test system: MaltOBP24; test: Fluorescence-quenching spectra assay, MaltOBP24; assay type: binding, Monochamus alternatus; details: for quenching mechanism of the interaction with MaltOBP24: change of Ksv with temperature 289–298 K, neutral pH
[8] = target: T2, MaltOBP24 (Monochamus alternatus, UniProt A0A1I9HZN3); test: Competitive fluorescence-binding assay with 1-NPN probe, recombinant MaltOBP24; details: MaltOBP24 Ki (dissociation constant), 1-NPN competition, mean ± SEM
T2 sequence (A0A1I9HZN3 1-169): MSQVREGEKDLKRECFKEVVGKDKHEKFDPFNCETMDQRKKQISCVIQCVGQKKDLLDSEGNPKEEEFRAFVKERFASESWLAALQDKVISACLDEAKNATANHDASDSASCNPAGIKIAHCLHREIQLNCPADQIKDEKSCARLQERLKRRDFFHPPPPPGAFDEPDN

Compound	behavioral response of D. helophoroides adults in Y-tube [3]	behavioral response of M. alternatus adults in Y-tube [4]	ΔS (entropy change) [5]	Kq (bimolecular quenching constant) ([5]; DhelOBP10, pH 7.4, 289 K)	Ksv (quenching constant) ([5]; DhelOBP10, pH 7.4, 289 K)	n (number of binding sites) ([5]; DhelOBP10, pH 7.4, 289 K)	ΔG (free energy change) ([5]; DhelOBP10, pH 7.4, 289 K)	Kq (bimolecular quenching constant) ([5]; DhelOBP10, pH 7.4, 298 K)	Ksv (quenching constant) ([5]; DhelOBP10, pH 7.4, 298 K)	n (number of binding sites) ([5]; DhelOBP10, pH 7.4, 298 K)	ΔG (free energy change) ([5]; DhelOBP10, pH 7.4, 298 K)	quenching mechanism of the interaction with DhelOBP10 [5]	quenching mechanism of the interaction with MaltOBP24 [7]	Ki ([8]; pH5.0)	Ki ([8]; pH7.4)	Ki ([6]; pH5.0)	Ki ([6]; pH7.4)	also measured
C=CC(=C)CC/C=C(\C)CCC=C(C)C [(E)-β-farnesene]	–	–	–	–	–	–	–	–	–	–	–	–	–	–	–	–	–	affinity with SaveOBP3 [1]: high affinity; affinity with EbalOBP3 [2]: high affinity
C=C(C)[C@H]1CC=C(C)CC1 [R-(+)-limonene]	significant preference	did not affect their behavior	0.01114 kcal/mol	6.287e+11 M⁻¹ s⁻¹	6,287 ± 91.45 L·mol^−1	0.9715 ± 0.0292	−20,458.37 J·mol^−1	4.016e+11 M⁻¹ s⁻¹	4,016 ± 108.1 L·mol^−1	0.9324 ± 0.0422	−18,738.30 J·mol^−1	static quenching	dynamic quenching	–	–	–	–	attraction to D. helophoroides after silencing DhelOBP10 [3]: not altered; Ka (apparent association constant) ([5]; DhelOBP10, pH 7.4, 289 K): 4,986.95 L·mol^−1; ΔH (enthalpy change) [5]: −6,986.94 J·mol^−1; Ka (apparent association constant) ([5]; DhelOBP10, pH 7.4, 298 K): 1,925.95 L·mol^−1; ligand-binding affinity with DhelOBP10 (class) ([6]; fluorescence binding combined with quenching): high (high if the Ki values <20 μM)
C=C1CC[C@H]2O[C@]2(C)CC[C@@H]2[C@@H]1CC2(C)C [(−)-caryophyllene oxide]	–	–	–	–	–	–	–	–	–	–	–	–	–	38.5 ± 3.44 µM	24.2 ± 1.94 µM	3.65 ± 0.34 µM	15.7 ± 1.26 µM	–
CC1=CC[C@@H]2[C@@H]3[C@H]1[C@@]2(C)CCCC3(C)C [(+)-α-longipinene]	–	–	–	–	–	–	–	–	–	–	–	dynamic quenching	–	–	–	–	–	–
CC1=CCC2C(C1)C2(C)C (centres unmarked) [3-carene]	significant preference	did not affect their behavior	42.1 J/(mol·K)	3.524e+11 M⁻¹ s⁻¹	3,524 ± 122.4 L·mol^−1	0.9999 ± 0.0605	−19,760.09 J·mol^−1	2.97e+11 M⁻¹ s⁻¹	2,970 ± 15.32 L·mol^−1	0.9088 ± 0.0218	−17,960.72 J·mol^−1	static quenching	static quenching	23.5 ± 2.33 µM	3.31 ± 0.68 µM	13.9 ± 2.91 µM	14.5 ± 2.61 µM	attraction to D. helophoroides after silencing DhelOBP10 [3]: significantly lower attraction index; ΔH (enthalpy change) [5]: −7,595.91 J·mol^−1; Kd ([5]; DhelOBP10, pH 7.4, 289 K): 268 µM; Kd ([5]; DhelOBP10, pH 7.4, 298 K): 711 µM; main acting force between ligand and DhelOBP10 [5]: electrostatic force; Ka (apparent association constant) ([7]; MaltOBP24, pH 7.4, 289 K): 9,394,307.39 L·mol^−1; Kq (bimolecular quenching constant) ([7]; MaltOBP24, pH 7.4, 289 K): 2.4156e+12 M⁻¹ s⁻¹; Ksv (quenching constant) ([7]; MaltOBP24, pH 7.4, 289 K): 24,156 ± 442.5 L·mol^−1; Ka (apparent association constant) ([7]; MaltOBP24, pH 7.4, 298 K): 3,347,243.70 L·mol^−1; Kq (bimolecular quenching constant) ([7]; MaltOBP24, pH 7.4, 298 K): 1.8949e+12 M⁻¹ s⁻¹; Ksv (quenching constant) ([7]; MaltOBP24, pH 7.4, 298 K): 18,949 ± 876.5 L·mol^−1
(+)-fenchone	significantly attracted; also recorded: significant preference	significantly attracted; also recorded: could attract adults	0.01694 kcal/mol	3.742e+11 M⁻¹ s⁻¹	3,742 ± 92.59 L·mol^−1	0.9404 ± 0.0271	−18,347.45 J·mol^−1	2.913e+11 M⁻¹ s⁻¹	2,913 ± 190.8 L·mol^−1	0.9471 ± 0.0676	−18,846.32 J·mol^−1	static quenching	static quenching	–	–	–	–	attraction to D. helophoroides after silencing DhelOBP10 [3]: significantly decreased; attraction index to M. alternatus after silencing MaltOBP24 ([4]; RNAi, compared with non-injected and dsGFP controls): significantly decreased; Ka (apparent association constant) ([5]; DhelOBP10, pH 7.4, 289 K): 2,071.51 L·mol^−1; Ka (apparent association constant) ([5]; DhelOBP10, pH 7.4, 298 K): 2,011.77 L·mol^−1; main acting force between ligand and DhelOBP10 [5]: hydrophobic; Ka (apparent association constant) ([7]; MaltOBP24, pH 7.4, 289 K): 3,312,799.36 L·mol^−1; Kq (bimolecular quenching constant) ([7]; MaltOBP24, pH 7.4, 289 K): 2.4531e+12 M⁻¹ s⁻¹; Ksv (quenching constant) ([7]; MaltOBP24, pH 7.4, 289 K): 24,531 ± 303.9 L·mol^−1; Ka (apparent association constant) ([7]; MaltOBP24, pH 7.4, 298 K): 2,154,595.09 L·mol^−1; Kq (bimolecular quenching constant) ([7]; MaltOBP24, pH 7.4, 298 K): 1.4813e+12 M⁻¹ s⁻¹; Ksv (quenching constant) ([7]; MaltOBP24, pH 7.4, 298 K): 14,813 ± 141.8 L·mol^−1
C=C1C2CCC(C2)C1(C)C (centres unmarked) [camphene]	–	–	–	–	–	–	–	–	–	–	–	–	–	> 50 µM	22.1 ± 3.21 µM	8.29 ± 1.99 µM	24.5 ± 2.44 µM	–
CC1=CCC(=C(C)C)CC1 [α-terpinolene]	did not show preference	did not affect their behavior	0.008678 kcal/mol	5.736e+11 M⁻¹ s⁻¹	5,736 ± 153.1 L·mol^−1	1.0321 ± 0.0670	−21,851.44 J·mol^−1	2.139e+11 M⁻¹ s⁻¹	2,139 ± 58.09 L·mol^−1	0.9823 ± 0.1034	−18,944.55 J·mol^−1	static quenching	static quenching	–	–	–	–	Ka (apparent association constant) ([5]; DhelOBP10, pH 7.4, 289 K): 8,904.93 L·mol^−1; ΔH (enthalpy change) [5]: −11,356.86 J·mol^−1; Ka (apparent association constant) ([5]; DhelOBP10, pH 7.4, 298 K): 2,093.14 L·mol^−1; main acting force between ligand and DhelOBP10 [5]: electrostatic force; Ka (apparent association constant) ([7]; MaltOBP24, pH 7.4, 289 K): 5,449,703.40 L·mol^−1; Kq (bimolecular quenching constant) ([7]; MaltOBP24, pH 7.4, 289 K): 2.5179e+12 M⁻¹ s⁻¹; Ksv (quenching constant) ([7]; MaltOBP24, pH 7.4, 289 K): 25,179 ± 659.6 L·mol^−1; Ka (apparent association constant) ([7]; MaltOBP24, pH 7.4, 298 K): 2,525,092.74 L·mol^−1; Kq (bimolecular quenching constant) ([7]; MaltOBP24, pH 7.4, 298 K): 2.0347e+12 M⁻¹ s⁻¹; Ksv (quenching constant) ([7]; MaltOBP24, pH 7.4, 298 K): 20,347 ± 501.6 L·mol^−1
CC12CCC(CC1=O)C2(C)C (centres unmarked) [camphor]	–	–	–	–	–	–	–	–	–	–	–	–	–	> 50 µM	> 50 µM	9.09 ± 1.7 µM	33.8 ± 1.04 µM	–
C=CC(=C)CCC=C(C)C [myrcene]	–	–	–	–	–	–	–	–	–	–	–	–	–	22.4 ± 2.29 µM	24.3 ± 3.95 µM	3.93 ± 0.71 µM	28.7 ± 1.12 µM	–
(+)-α-pinene	–	–	–	–	–	–	–	–	–	–	–	–	dynamic quenching	–	–	–	–	–

Source: paper PMC9263996 (iScience, 2022)
